Measured values published in PMC2888972 (Molecular cancer therapeutics, 2009).
Read-outs that look alike come from different tables or passages of the source.

Experiments:
[1] = tested on: TA1535; assay: Bacterial mutation; settings: positive control 0.5 µg/plate, −S9
[2] = tested on: TA100; assay: Bacterial mutation; settings: positive control 0.5 µg/plate, −S9
[3] = tested on: HK-2 normal; assay: Growth inhibition assay; assay type: cell-based, human; settings: 48 h; for efficacy (maximum growth inhibition observed): 1 to 12.5 µmol/L; for EC50: read-out: potency (EC50, concentration needed to induce half maximal efficacy)
In short: (§1)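 Stock is 0.01 mol/L in DMSO, kept at −20°C under subdued light. Cells get 1–12.5 µmol/L or equal-volume DMSO, in triplicate, for 48 h. Growth index is mean treated OD over mean control OD, plotted against concentration. Maximal inhibition comes by nonlinear regression from plots of 2–3 independent experiments.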

[4] = tested on: Caki-1 cancer; assay: Growth inhibition assay; assay type: cell-based, human; settings: for efficacy (maximum growth inhibition observed): 1 to 12.5 µmol/L; for EC50: read-out: potency (EC50, concentration needed to induce half maximal efficacy)
In short: as §1

[5] = tested on: 786-O cancer; assay: Growth inhibition assay; assay type: cell-based, human; settings: for efficacy (maximum growth inhibition observed): 48 h, 1 to 12.5 µmol/L; for EC50: read-out: potency (EC50, concentration needed to induce half maximal efficacy), 48 h
In short: as §1

[6] = tested on: RTC91696 normal; assay: Growth inhibition assay; assay type: cell-based, human; settings: RTC91696 normal, 48 h, single experiments; for efficacy (maximum growth inhibition observed): 1 to 12.5 µmol/L; for EC50: read-out: potency (EC50, concentration needed to induce half maximal efficacy)

For `[N-]=[N+]=[N-].[Na+]` [NaAZ, reference compound], the “number of revertant colonies, Mean” value [1] was 304 and the “number of revertant colonies, Mean” value [2] was 511.

In the case of `CC1=C(/C=C/C(C)=C/C=C/C(C)=C/C(=O)O)C(C)(C)CCC1` [t-RA, trans-retinoic acid, reference compound], the “efficacy (maximum growth inhibition observed)” value ([3]; HK-2 normal) is reported as 15.81% ± 0.47%, the EC50 ([3]; Homo sapiens) is reported as 6.28 ± 2.19 µM and the “efficacy (maximum growth inhibition observed)” value ([4]; Caki-1 cancer, 48 h) is reported as 6.46% ± 9.40%. The EC50 ([4]; Homo sapiens, CAKI-1, 48 h) was 4.64 ± 1.14 µM and the “efficacy (maximum growth inhibition observed)” value [5] was 0.00% ± 1.43%.

With `CCOC(=O)c1ccc(NC(=O)Nc2ccc3c(c2)C(C)(C)CC(C)(C)S3)cc1` [SHetA4] the “efficacy (maximum growth inhibition observed)” value [6] was 39.67% ± 2.52%, the EC50 [6] was 7.55 ± 0.51 µM and the “efficacy (maximum growth inhibition observed)” value ([3]; HK-2 normal) was 26.35% ± 0.80%. The EC50 ([3]; HK-2 normal) was 5.19 ± 0.25 µM, the “efficacy (maximum growth inhibition observed)” value ([4]; Caki-1 cancer, 48 h) was 68.92% ± 6.94% and the EC50 ([4]; Caki-1 cancer, 48 h) was 5.07 ± 0.15 µM. For the same compound, the “efficacy (maximum growth inhibition observed)” value [5] was 45.04% ± 4.80% and the EC50 [5] was 2.56 ± 0.34 µM.

For `COC(=O)c1ccc(NC(=O)Nc2ccc3c(c2)C(C)(C)CC(C)(C)S3)cc1` [SHetD3], the “efficacy (maximum growth inhibition observed)” value [6] was 46.27% ± 0.95%, the EC50 [6] was 9.42 ± 0.43 µM and the “efficacy (maximum growth inhibition observed)” value ([3]; HK-2 normal) was 26.37% ± 0.22%. The EC50 ([3]; HK-2 normal) was 6.91 ± 0.66 µM, the “efficacy (maximum growth inhibition observed)” value ([4]; Caki-1 cancer, 48 h) was 56.99% ± 12.12% and the EC50 ([4]; Caki-1 cancer, 48 h) was 7.14 ± 0.22 µM. The “efficacy (maximum growth inhibition observed)” value [5] was 61.52% ± 1.44% and the EC50 [5] was 7.15 ± 0.81 µM.

`COC(=O)c1ccc(NC(=S)Nc2ccc3c(c2)C(C)(C)CC(C)(C)S3)cc1` [SHetD4] was tested, and the “efficacy (maximum growth inhibition observed)” value [6] was 37.74% ± 6.61%, the EC50 [6] was 5.36 ± 0.6 µM and the “efficacy (maximum growth inhibition observed)” value ([3]; HK-2 normal) was 43.67% ± 0.44%. The EC50 ([3]; HK-2 normal) was 7.42 ± 0.2 µM, the “efficacy (maximum growth inhibition observed)” value ([4]; Caki-1 cancer, 48 h) was 38.67% ± 1.50% and the EC50 ([4]; Caki-1 cancer, 48 h) was 7.56 ± 0.15 µM. For the same compound, the “efficacy (maximum growth inhibition observed)” value [5] was 44.55% ± 17.56% and the EC50 [5] was 5.08 ± 0.71 µM.
